From ChEMBL document CHEMBL1146742, “A-420983: a potent, orally active inhibitor of lck with efficacy in a model of transplant rejection” (Bioorg Med Chem Lett, 2004)

Legend:
[1] = Plasma clearance was determined in dog after 1 mg/kg (i.v.) and 5 mg/kg (p.o.) administration; type: ADME, organism-based, Canis lupus familiaris; settings: iv
Summary of the method: (§1)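 Pharmacokinetics were measured in mouse (5 mg/kg iv, 6 mg/kg po) and dog (1 mg/kg iv, 5 mg/kg po). Reported parameters were Cmax (ng/mL), Tmax (h), Vd (L/kg), plasma clearance (L/h/kg), elimination half-life (h) and oral bioavailability F (%).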

[2] = Half life was determined in dog after 1 mg/kg (i.v.) and 5 mg/kg (p.o.) administration; type: ADME, organism-based, Canis lupus familiaris; settings: in vivo; summary of the method: as §1
[3] = Half life was determined in mouse after 5 mg/kg (i.v.) and 6 mg/kg (p.o.) administration; type: ADME, organism-based; settings: in vivo; summary of the method: as §1
[4] = biological target: T1, Interleukin-2 (Mus musculus) (UniProt P04351); experiment: Percent inhibition of interleukin-2 production by compound was measured after 8 hours of oral administration in mice; type: functional, organism-based; settings: concentration not given here
T1 sequence (whole entry): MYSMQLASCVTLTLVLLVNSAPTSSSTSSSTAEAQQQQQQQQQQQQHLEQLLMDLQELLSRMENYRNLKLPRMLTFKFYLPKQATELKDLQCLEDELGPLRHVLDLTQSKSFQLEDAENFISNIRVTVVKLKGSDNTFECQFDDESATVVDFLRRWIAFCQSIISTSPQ

[5] = Time to reach maximum plasma concentration was determined in mouse after 5 mg/kg (i.v.) and 6 mg/kg (p.o.) administration; type: ADME, organism-based; settings: po; summary of the method: as §1
[6] = Bioavailability was determined in dog after 1 mg/kg (i.v.) and 5 mg/kg (p.o.) administration; type: ADME, organism-based, Canis lupus familiaris; settings: in vivo, po; summary of the method: as §1
[7] = biological target: Vascular endothelial growth factor receptor 2 (Homo sapiens, UniProt P35968); experiment: Inhibition of vascular endothelial growth factor receptor 2 activity with 1 mM ATP and biotinylated lck peptide
[8] = biological target: T1, Interleukin-2 (Mus musculus); experiment: Percent inhibition of interleukin-2 production by compound was measured after 18 hours of oral administration in mice; type: functional, organism-based; settings: concentration not given here
[9] = Maximum plasma concentration of compound was determined in dog after 1 mg/kg (i.v.) and 5 mg/kg (p.o.) administration; type: ADME, organism-based, Canis lupus familiaris; settings: po; summary of the method: as §1
[10] = Bioavailability was determined in mouse after 5 mg/kg (i.v.) and 6 mg/kg (p.o.) administration; type: ADME, organism-based; settings: in vivo, po; summary of the method: as §1
[11] = Volume of distribution was determined in mouse after 5 mg/kg (i.v.) and 6 mg/kg (p.o.) administration; type: ADME, organism-based; settings: in vivo, iv; summary of the method: as §1
[12] = Maximum plasma concentration of compound was determined in mouse after 5 mg/kg (i.v.) and 6 mg/kg (p.o.) administration; type: ADME, organism-based; settings: po; summary of the method: as §1
[13] = Plasma clearance was determined in mouse after 5 mg/kg (i.v.) and 6 mg/kg (p.o.) administration; type: ADME, organism-based; settings: iv, read-out: Clp (converted); summary of the method: as §1
[14] = organism: Homo sapiens; experiment: Inhibition of anti-CD3 mAb induced inter leukein-2 production in human whole blood was evaluated; type: functional, organism-based
[15] = Volume of distribution was determined in dog after 1 mg/kg (i.v.) and 5 mg/kg (p.o.) administration; type: ADME, organism-based, Canis lupus familiaris; settings: in vivo, iv; summary of the method: as §1
[16] = Time to reach maximum plasma concentration was determined in dog after 1 mg/kg (i.v.) and 5 mg/kg (p.o.) administration; type: ADME, organism-based, Canis lupus familiaris; settings: po; summary of the method: as §1
[17] = biological target: T1, Interleukin-2 (Mus musculus); experiment: Effective concentration to suppress interleukin-2 production was measured after 2.5 hours of oral administration in mice; type: functional, organism-based

Sequence of Vascular endothelial growth factor receptor 2 (P35968 whole entry): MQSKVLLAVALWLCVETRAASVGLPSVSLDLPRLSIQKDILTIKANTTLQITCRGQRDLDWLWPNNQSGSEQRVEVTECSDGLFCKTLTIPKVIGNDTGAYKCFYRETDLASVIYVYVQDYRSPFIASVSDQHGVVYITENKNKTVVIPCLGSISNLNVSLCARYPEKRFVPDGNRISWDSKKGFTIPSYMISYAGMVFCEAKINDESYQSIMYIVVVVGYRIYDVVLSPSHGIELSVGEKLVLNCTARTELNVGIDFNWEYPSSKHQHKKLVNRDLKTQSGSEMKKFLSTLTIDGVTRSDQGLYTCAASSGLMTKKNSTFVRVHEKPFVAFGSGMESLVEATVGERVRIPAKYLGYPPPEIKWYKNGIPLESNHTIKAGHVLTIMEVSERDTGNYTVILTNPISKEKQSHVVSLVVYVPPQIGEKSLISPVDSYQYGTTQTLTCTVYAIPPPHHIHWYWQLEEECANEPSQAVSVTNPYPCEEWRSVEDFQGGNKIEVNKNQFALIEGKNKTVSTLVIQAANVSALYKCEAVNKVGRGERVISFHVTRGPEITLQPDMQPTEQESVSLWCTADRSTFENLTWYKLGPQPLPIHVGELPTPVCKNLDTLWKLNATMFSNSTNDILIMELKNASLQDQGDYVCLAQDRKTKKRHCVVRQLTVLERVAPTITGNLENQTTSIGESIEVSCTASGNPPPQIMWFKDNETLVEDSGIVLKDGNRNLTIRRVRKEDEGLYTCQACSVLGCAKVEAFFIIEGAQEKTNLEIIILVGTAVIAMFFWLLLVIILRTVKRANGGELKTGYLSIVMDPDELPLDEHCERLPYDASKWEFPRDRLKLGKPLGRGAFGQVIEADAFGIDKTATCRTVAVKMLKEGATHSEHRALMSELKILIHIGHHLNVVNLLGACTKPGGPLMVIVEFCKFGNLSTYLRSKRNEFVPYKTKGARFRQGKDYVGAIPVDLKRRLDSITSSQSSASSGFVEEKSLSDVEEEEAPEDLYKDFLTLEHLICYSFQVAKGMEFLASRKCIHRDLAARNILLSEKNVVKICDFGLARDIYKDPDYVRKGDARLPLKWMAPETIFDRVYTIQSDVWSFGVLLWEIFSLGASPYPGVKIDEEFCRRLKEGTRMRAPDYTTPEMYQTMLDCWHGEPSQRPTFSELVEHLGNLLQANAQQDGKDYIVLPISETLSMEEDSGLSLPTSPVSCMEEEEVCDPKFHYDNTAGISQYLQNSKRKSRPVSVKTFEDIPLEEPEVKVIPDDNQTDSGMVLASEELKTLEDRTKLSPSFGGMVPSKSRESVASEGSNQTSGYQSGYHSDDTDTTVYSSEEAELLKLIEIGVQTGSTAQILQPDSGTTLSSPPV

Row | clearance [1] [mL/min/kg] | half-life [2] [min] | half-life [3] [min] | inhibition [4] [%] | Tmax [5] [h] | bioavailability [6] [%] | IC50 [7] [µM] | inhibition [8] [%] | Cmax [9] [ng/mL] | bioavailability [10] [%] | Vd [11] [L/kg] | Cmax [12] [ng/mL] | clearance [13] [mL/min/kg] | IC50 [14] [nM] | Vd [15] [L/kg] | Tmax [16] [h] | ED50 [17] [mg/kg] | ED90 [17] [mg/kg] | SMILES
1 | 11.7 | 2700 | 600 | > 90 | 8 | 32 | > 50 | > 90 | 74 | 30 | 25 | 51 | 28.3 | 8 | 25 | 24 | 1.5 | 6 | COc1cc(-c2nn([C@H]3CC[C@H](N4CCN(C)CC4)CC3)c3ncnc(N)c23)ccc1NC(=O)c1cc2ccccc2n1C
2 | – | – | – | 79 | – | – | – | 33 | – | – | – | – | – | 6 | – | – | 7 | 12.5 | COc1cc(-c2nn([C@H]3CC[C@H](N4CCN(C)CC4)CC3)c3ncnc(N)c23)ccc1NC(=O)c1cc2ccccc2[nH]1
3 | – | – | – | 48 | – | – | – | < 10 | – | – | – | – | – | 7 | – | – | 8.5 | 12.5 | COc1cc(-c2nn([C@H]3CC[C@H](N4CCN(C)CC4)CC3)c3ncnc(N)c23)ccc1NC(=O)c1cc2ccccc2o1
4 | – | – | – | – | – | – | – | – | – | – | – | – | – | 10 | – | – | – | – | COc1cc(-c2nn([C@H]3CC[C@H](N4CCN(C)CC4)CC3)c3ncnc(N)c23)ccc1NCc1ccco1

Row | SMILES | clearance [1] [mL/min/kg] | half-life [2] [min] | half-life [3] [min] | inhibition [4] [%] | Tmax [5] [h] | bioavailability [6] [%] | IC50 [7] [µM] | inhibition [8] [%] | Cmax [9] [ng/mL] | bioavailability [10] [%] | Vd [11] [L/kg] | Cmax [12] [ng/mL] | clearance [13] [mL/min/kg] | IC50 [14] [nM] | Vd [15] [L/kg] | Tmax [16] [h] | ED50 [17] [mg/kg] | ED90 [17] [mg/kg]
5 | COc1cc(-c2nn([C@H]3CC[C@H](N4CCN(C)CC4)CC3)c3ncnc(N)c23)ccc1NC(=O)OCc1ccccc1 | – | – | – | 51 | – | – | – | 14 | – | – | – | – | – | – | – | – | 3 | 14
